The text below walks through data of ChEMBL document CHEMBL4041464, “New potent biaryl sulfate-based hepatitis C virus inhibitors” (Eur J Med Chem, 2017).

The structures appear in SMILES notation. pEC50: −log10 of the molar value.

Sequence of hERG (KCNH2) (Q12809 whole entry): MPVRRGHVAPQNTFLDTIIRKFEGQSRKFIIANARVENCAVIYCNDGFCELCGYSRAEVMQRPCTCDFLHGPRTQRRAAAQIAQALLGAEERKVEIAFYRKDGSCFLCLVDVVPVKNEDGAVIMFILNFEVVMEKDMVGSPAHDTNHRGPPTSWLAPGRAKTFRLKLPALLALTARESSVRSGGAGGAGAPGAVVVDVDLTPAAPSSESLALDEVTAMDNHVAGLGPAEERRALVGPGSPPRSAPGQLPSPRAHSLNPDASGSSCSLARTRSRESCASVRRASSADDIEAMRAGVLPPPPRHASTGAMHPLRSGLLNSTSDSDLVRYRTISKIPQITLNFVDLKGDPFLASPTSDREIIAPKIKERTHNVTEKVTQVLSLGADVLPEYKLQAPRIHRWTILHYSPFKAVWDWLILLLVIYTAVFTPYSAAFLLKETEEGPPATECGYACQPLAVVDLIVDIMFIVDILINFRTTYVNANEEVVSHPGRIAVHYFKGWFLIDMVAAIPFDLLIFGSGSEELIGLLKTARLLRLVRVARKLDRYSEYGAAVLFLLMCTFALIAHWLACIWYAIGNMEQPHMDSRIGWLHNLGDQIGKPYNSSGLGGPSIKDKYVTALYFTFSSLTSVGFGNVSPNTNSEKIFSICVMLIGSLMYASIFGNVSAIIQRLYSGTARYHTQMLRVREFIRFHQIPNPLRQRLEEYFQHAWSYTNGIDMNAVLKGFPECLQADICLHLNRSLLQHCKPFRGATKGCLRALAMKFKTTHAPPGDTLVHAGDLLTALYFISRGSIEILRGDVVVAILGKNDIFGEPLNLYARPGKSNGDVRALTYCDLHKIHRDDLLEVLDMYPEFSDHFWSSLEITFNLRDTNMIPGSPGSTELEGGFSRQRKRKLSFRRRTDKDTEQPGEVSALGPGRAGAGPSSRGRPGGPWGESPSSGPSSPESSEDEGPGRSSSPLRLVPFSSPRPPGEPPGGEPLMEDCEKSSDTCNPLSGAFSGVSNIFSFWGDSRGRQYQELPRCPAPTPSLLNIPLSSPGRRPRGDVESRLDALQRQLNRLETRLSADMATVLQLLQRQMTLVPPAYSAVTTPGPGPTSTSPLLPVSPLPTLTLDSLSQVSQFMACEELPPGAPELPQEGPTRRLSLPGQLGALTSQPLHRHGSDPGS

System in one data set: not listed separately
The data set can be described thus: Cmax in rat at 1 mg/kg, iv. It counts as ADME, organism-based. Set-up: dose 1 mg/kg, route intravenous. To be noted: in vivo.
For the compound `COC(=O)N[C@H](C(=O)N1CCC[C@H]1c1ncc(-c2cccc(OS(=O)(=O)Oc3cccc(-c4cnc([C@@H]5CCCN5C(=O)[C@@H](NC(=O)OC)C(C)C)[nH]4)c3)c2)[nH]1)C(C)C`, the Cmax (as a rule, the highest concentration seen after dosing) came out at 1680 ng/mL.

The next data set has as its target hERG (KCNH2) (Homo sapiens, UniProt Q12809). The data set can be described thus: Inhibition of human ERG at 10 uM by fluorescence polarization assay.
Details: not given
(In general: Fluorescence polarisation rises when a labelled molecule tumbles more slowly, as on binding a larger partner.)
On to `COC(=O)N[C@H](C(=O)N1CCC[C@H]1c1ncc(-c2cccc(OS(=O)(=O)Oc3cccc(-c4cnc([C@@H]5CCCN5C(=O)[C@@H](NC(=O)OC)C(C)C)[nH]4)c3)c2)[nH]1)C(C)C`, for which 10 µM produced 18.7% inhibition.

The next data set has as its system Salmonella typhimurium. Nature of the data set: Mutagenicity in Salmonella typhimurium TA98 assessed as revertant colonies/plate in absence of liver S9 fraction at 1000 ug/plate by Ames test (reference value: 21 +/- 1). It counts as toxicity. The settings on record: salmonella enterica subsp. enterica serovar typhimurium.
On to `COC(=O)N[C@H](C(=O)N1CCC[C@H]1c1ncc(-c2cccc(OS(=O)(=O)Oc3cccc(-c4cnc([C@@H]5CCCN5C(=O)[C@@H](NC(=O)OC)C(C)C)[nH]4)c3)c2)[nH]1)C(C)C`, for which the Activity amounted to 28.

A further data set concerns Huh7.5.1. Nature of the data set: Cytotoxicity against human Huh7.5.1 cells at 20 uM. It counts as cell-based.
Details: not given
`COC(=O)N[C@H](C(=O)N1CCC[C@H]1c1ncc(-c2cccc(OS(=O)(=O)Oc3cccc(-c4cnc([C@@H]5CCCN5C(=O)[C@@H](NC(=O)OC)C(C)C)[nH]4)c3)c2)[nH]1)C(C)C` had an Activity above 30 µM.

System in the next data set: not listed separately
Nature of the data set: Inhibition of HCV genotype 2a JFH5a replicon NS5A in infected human Huh 7.5.1 cells assessed as reduction in viral RNA replication incubated for 3 days by luciferase reporter gene assay. The settings on record: Hepatitis C virus, Huh-7.5.1, 72 h. Also on record: species or system Hepatitis C virus subtype 2a. Put shortly:
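Huh 7.5.1 cells were infected with JFH5a-Rluc-ad34 (a JFH1 genotype 2a derivative with adaptive E2/p7 mutations, Renilla luciferase reporter) cell-culture virus for 3 h. They were then cultured in serially diluted compounds for 3 days. Cells were harvested and Renilla luciferase activity measured, normalised to mock-treated cells, to give EC50.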
For orientation: In antiviral work, replicon cells carry a viral genome segment that copies itself.
As for `COC(=O)N[C@H](C(=O)N1CCC[C@H]1c1ncc(-c2cccc(OS(=O)(=O)Oc3cccc(-c4cnc([C@@H]5CCCN5C(=O)[C@@H](NC(=O)OC)C(C)C)[nH]4)c3)c2)[nH]1)C(C)C`, the pEC50 (in general, −log10 of the EC50, conventionally taken in molar units) is 9.05.

For another data set, the system named is Hepatitis C virus subtype 1b. The data set can be described thus: Inhibition of HCV genotype 1b NK5.1 NS5A in infected human Huh 7.5.1 cells assessed as reduction in viral RNA replication by measuring combination index in presence of NS5B inhibitor sofosbuvir at ED90 incubated for 3 days by luciferase reporter gene assay.
Details: not given
Put shortly:
(§1)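 Huh 7.5.1 cells carrying the bicistronic genotype 1b replicon NK5.1-Gluc (secreted Gaussia luciferase) plated at 5 x 10⁴ cells/well. After 16 h they were exposed to inhibitor alone or mixed with sofosbuvir at a constant ratio, serially diluted, for 3 days. Luciferase was read and normalised to mock-treated cells. Combination index at ED50/75/90/95 was obtained by the Chou method.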
On the technique in general: A reporter such as luciferase makes a cellular process visible.
Take `COC(=O)N[C@H](C(=O)N1CCC[C@H]1c1ncc(-c2cccc(OS(=O)(=O)Oc3cccc(-c4cnc([C@@H]5CCCN5C(=O)[C@@H](NC(=O)OC)C(C)C)[nH]4)c3)c2)[nH]1)C(C)C`: the CI turned out to be 1.16.

System in a further data set: not listed separately
The data set can be described thus: Metabolic stability in rat plasma assessed as compound remaining at 100 uM after 4 hrs incubation by LC-MS/MS analysis. It counts as ADME, cell-free. The settings on record: read-out: Stability. Put shortly:
(§2)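 Test compound (100 µM stock) was added to plasma pre-warmed 5 min at 37°C, mixed by vortex and incubated at 37°C. Samples were taken at 0, 15, 30, 60 and […] and quenched with 2 volumes acetonitrile. After centrifugation at 10,000 rpm for 10 min, the supernatant was analysed by LC-MS/MS. Results are given as % remaining after 4 h; mean ± SD. Enalapril and procaine served as controls.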
`COC(=O)N[C@H](C(=O)N1CCC[C@H]1c1ncc(-c2cccc(OS(=O)(=O)Oc3cccc(-c4cnc([C@@H]5CCCN5C(=O)[C@@H](NC(=O)OC)C(C)C)[nH]4)c3)c2)[nH]1)C(C)C`: the remaining at 4 h, 100 µM was 87.2%.

Another data set concerns Salmonella typhimurium. The data set can be described thus: Mutagenicity in Salmonella typhimurium TA98 assessed as revertant colonies/plate in presence of liver S9 fraction at 1000 ug/plate by Ames test (reference value: 25 +/- 3). The settings on record: salmonella enterica subsp. enterica serovar typhimurium. It counts as toxicity.
As for `COC(=O)N[C@H](C(=O)N1CCC[C@H]1c1ncc(-c2cccc(OS(=O)(=O)Oc3cccc(-c4cnc([C@@H]5CCCN5C(=O)[C@@H](NC(=O)OC)C(C)C)[nH]4)c3)c2)[nH]1)C(C)C`, the Activity turned out to be 29.

The subject of a further data set is Salmonella typhimurium. Nature of the data set: Mutagenicity in Salmonella typhimurium TA100 assessed as revertant colonies/plate in absence of liver S9 fraction at 1000 ug/plate by Ames test (reference value: 125 +/- 9). It counts as toxicity. To be noted: salmonella enterica subsp. enterica serovar typhimurium.
Take `COC(=O)N[C@H](C(=O)N1CCC[C@H]1c1ncc(-c2cccc(OS(=O)(=O)Oc3cccc(-c4cnc([C@@H]5CCCN5C(=O)[C@@H](NC(=O)OC)C(C)C)[nH]4)c3)c2)[nH]1)C(C)C`: the Activity is listed as 125.

The subject of a further data set is Salmonella typhimurium. Nature of the data set: Mutagenicity in Salmonella typhimurium TA100 assessed as revertant colonies/plate in presence of liver S9 fraction at 1000 ug/plate by Ames test (reference value: 129 +/- 3). It counts as toxicity. The settings on record: salmonella enterica subsp. enterica serovar typhimurium.
Turning to `COC(=O)N[C@H](C(=O)N1CCC[C@H]1c1ncc(-c2cccc(OS(=O)(=O)Oc3cccc(-c4cnc([C@@H]5CCCN5C(=O)[C@@H](NC(=O)OC)C(C)C)[nH]4)c3)c2)[nH]1)C(C)C`, the Activity came out at 110.

System in the next data set: not listed separately
Nature of the data set: Oral bioavailability in rat at 10 mg/kg. It counts as ADME, organism-based. The settings on record: in vivo.
As to `COC(=O)N[C@H](C(=O)N1CCC[C@H]1c1ncc(-c2cccc(OS(=O)(=O)Oc3cccc(-c4cnc([C@@H]5CCCN5C(=O)[C@@H](NC(=O)OC)C(C)C)[nH]4)c3)c2)[nH]1)C(C)C`, the bioavailability – broadly, the share of a dose that reaches the circulation, judged against a reference dose that is usually intravenous – is 0.74%.

The subject of another data set is Hepatitis C virus subtype 1b. The data set can be described thus: Inhibition of HCV genotype 1b NK5.1 NS5A in infected human Huh 7.5.1 cells assessed as reduction in viral RNA replication by measuring combination index in presence of NS5B inhibitor sofosbuvir at ED75 incubated for 3 days by luciferase reporter gene assay.
Details: not given
The gist of the method:
as §1
As to `COC(=O)N[C@H](C(=O)N1CCC[C@H]1c1ncc(-c2cccc(OS(=O)(=O)Oc3cccc(-c4cnc([C@@H]5CCCN5C(=O)[C@@H](NC(=O)OC)C(C)C)[nH]4)c3)c2)[nH]1)C(C)C`, the CI is 1.06.

System in the next data set: not listed separately
The data set can be described thus: Half life in rat at 10 mg/kg, po. It counts as ADME, organism-based. The settings on record: in vivo.
`COC(=O)N[C@H](C(=O)N1CCC[C@H]1c1ncc(-c2cccc(OS(=O)(=O)Oc3cccc(-c4cnc([C@@H]5CCCN5C(=O)[C@@H](NC(=O)OC)C(C)C)[nH]4)c3)c2)[nH]1)C(C)C`: the half-life (usually the time in which the quantity being followed falls by half) is 2.25 h.

System in the next data set: not listed separately
Nature of the data set: Metabolic stability in human plasma assessed as compound remaining at 100 uM after 4 hrs incubation by LC-MS/MS analysis. It counts as ADME, cell-free. To be noted: read-out: Stability. The gist of the method:
as §2
For the compound `COC(=O)N[C@H](C(=O)N1CCC[C@H]1c1ncc(-c2cccc(OS(=O)(=O)Oc3cccc(-c4cnc([C@@H]5CCCN5C(=O)[C@@H](NC(=O)OC)C(C)C)[nH]4)c3)c2)[nH]1)C(C)C`, the remaining at 4 h, 100 µM was determined as 92.6%.

System in a further data set: not listed separately
The data set can be described thus: Cmax in rat at 10 mg/kg, po. Also on record: dose 10 mg/kg, route oral. To be noted: in vivo. It counts as ADME, organism-based.
As for `COC(=O)N[C@H](C(=O)N1CCC[C@H]1c1ncc(-c2cccc(OS(=O)(=O)Oc3cccc(-c4cnc([C@@H]5CCCN5C(=O)[C@@H](NC(=O)OC)C(C)C)[nH]4)c3)c2)[nH]1)C(C)C`, the peak level (Cmax) was 17 ng/mL.

A further data set has as its system Rattus norvegicus. Nature of the data set: Half life in rat at 1 mg/kg, iv. It counts as ADME, organism-based. To be noted: in vivo.
The compound `COC(=O)N[C@H](C(=O)N1CCC[C@H]1c1ncc(-c2cccc(OS(=O)(=O)Oc3cccc(-c4cnc([C@@H]5CCCN5C(=O)[C@@H](NC(=O)OC)C(C)C)[nH]4)c3)c2)[nH]1)C(C)C` returned a t1/2 of 0.92 h.

The next data set concerns Hepatitis C virus subtype 1b. Nature of the data set: Inhibition of HCV genotype 1b NK5.1 NS5A in infected human Huh 7.5.1 cells assessed as reduction in viral RNA replication by measuring combination index in presence of NS5B inhibitor sofosbuvir at ED50 incubated for 3 days by luciferase reporter gene assay.
Details: not given
The gist of the method: as §1
`COC(=O)N[C@H](C(=O)N1CCC[C@H]1c1ncc(-c2cccc(OS(=O)(=O)Oc3cccc(-c4cnc([C@@H]5CCCN5C(=O)[C@@H](NC(=O)OC)C(C)C)[nH]4)c3)c2)[nH]1)C(C)C`: the CI worked out at 0.98.

System in a further data set: not listed separately
The data set can be described thus: Inhibition of HCV genotype 1b NK5.1 NS5A in infected human Huh 7.5.1 cells assessed as reduction in viral RNA replication incubated for 3 days by luciferase reporter gene assay. Also on record: species or system Hepatitis C virus subtype 1b. To be noted: Hepatitis C virus, NK5.1, Huh-7.5.1, 72 h. The gist of the method: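 Genotype 1b replicon cells (Huh 7.5.1 carrying NK5.1-Gluc) were cultured 16 h, then given serially diluted compounds for 3 days. Culture media were collected and luciferase activity measured and normalised to mock-treated cells to derive EC50. Cells were maintained in DMEM with 10% heat-inactivated FBS and antibiotics at 37°C, 6.0% CO₂.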
With `COC(=O)N[C@H](C(=O)N1CCC[C@H]1c1ncc(-c2cccc(OS(=O)(=O)Oc3cccc(-c4cnc([C@@H]5CCCN5C(=O)[C@@H](NC(=O)OC)C(C)C)[nH]4)c3)c2)[nH]1)C(C)C`, the pEC50 is 10.49.

A further data set relates to Hepatitis C virus subtype 1b. The data set can be described thus: Inhibition of HCV genotype 1b NK5.1 NS5A in infected human Huh 7.5.1 cells assessed as reduction in viral RNA replication by measuring combination index in presence of NS5B inhibitor sofosbuvir at ED95 incubated for 3 days by luciferase reporter gene assay.
Details: not given
The gist of the method:
as §1
With `COC(=O)N[C@H](C(=O)N1CCC[C@H]1c1ncc(-c2cccc(OS(=O)(=O)Oc3cccc(-c4cnc([C@@H]5CCCN5C(=O)[C@@H](NC(=O)OC)C(C)C)[nH]4)c3)c2)[nH]1)C(C)C`, the CI was 1.25.
